Data set [1] deals with Rattus norvegicus. The data set is described as follows: Inhibition of sucrose intake in Zucker fa/fa rat at 10 mg/kg, po after 4 hrs. In kind it is functional. To be noted: for inhibition in vivo at 10 mg/kg: Rattus norvegicus, Zucker, po, 4 h. The method in brief: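 Female Zucker fa/fa rats (10-12 weeks, 300-350 g) trained six consecutive days on 5% sucrose with food and water withdrawn; day 7 randomized (n=6), dosed orally 10 mg/kg in 0.5% carboxymethylcellulose (2 mL/kg), exposed to sucrose 1 h later for 4 h. Consumption measured; % inhibition vs vehicle control; one-way ANOVA with Dunnett's test.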

Data set [2] can be described thus: Half life in fasted Zucker fa/fa rat at 30 mg/kg, po. In kind it is ADME, organism-based. To be noted: in vivo. Also on record: dose 30 mg/kg, route oral. The method in brief:
(§1)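 Overnight-fasted female obese Zucker fa/fa rats (n=6), single 30 mg/kg oral dose as suspension in 0.5% carboxymethylcellulose sodium in water. Retro-orbital serial bleeds at 10, 20, 40 min and 1, 2, 4, 6, 8, 24, 48 h; plasma extracted liquid-liquid and quantified by LC-MS against spiked-matrix calibration with internal standard. Noncompartmental parameters computed.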

A short description of data set [3]: Cmax in fasted Zucker fa/fa rat at 30 mg/kg, po. In kind it is ADME, organism-based. Also on record: dose 30 mg/kg, route oral. To be noted: in vivo. An outline of the steps: as §1
Data set [4] can be described thus: Drug concentration in fasted Zucker fa/fa rat brain at 30 mg/kg, po after 3 hrs. In kind it is ADME, organism-based. Also on record: dose 30 mg/kg, route oral. Particulars: read-out: Drug uptake. The method in brief: (§2)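 Female obese Zucker fa/fa rats (n=6), fasted, single oral 30 mg/kg in 0.5% carboxymethylcellulose; blood, brain and white adipose tissue taken at 3 h. Tissues saline-washed and homogenized in Tris buffer pH 7.4; plasma and homogenates liquid-liquid extracted and assayed by LC-MS (cyano column, ammonium acetate/TFA–acetonitrile 30:70). Values mean ± SEM.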

Data set [5] is described as follows: Drug concentration in fasted Zucker fa/fa rat plasma at 30 mg/kg, po after 3 hrs. It counts as ADME, organism-based. Also on record: dose 30 mg/kg, route oral. The method in brief: as §2
A short description of data set [6]: AUC (0 to infinity) in fasted Zucker fa/fa rat at 30 mg/kg, po. Also on record: time infinity, dose 30 mg/kg, route oral. In kind it is ADME, organism-based. Particulars: plasma. The method in brief:
as §1

Data set [7] deals with Rattus norvegicus. Nature of the data set: Reduction in serum triglyceride level in Zucker fa/fa rat at 10 mg/kg, po after 60 days. It counts as functional, organism-based. Also on record: dose 10 mg/kg. The method in brief: (§3)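 Individually housed female obese Zucker fa/fa rats, groups of six, dosed orally daily 1 h before dark phase for 60 days; body weight recorded daily. Day 61 morning retro-orbital blood drawn and serum triglyceride measured by colorimetric kit. One-way ANOVA with Dunnett's test versus control.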

Data set [8] is described as follows: Drug concentration in fasted Zucker fa/fa rat white adipose tissue at 30 mg/kg, po after 3 hrs. It counts as ADME, organism-based. Also on record: dose 30 mg/kg, route oral. To be noted: read-out: Drug uptake. The method in brief: as §2
Data set [9] has as its system Rattus norvegicus. Nature of the data set: Inhibition of body weight gain in Zucker fa/fa rat at 10 mg/kg, po. In kind it is functional, organism-based. Also on record: dose 10 mg/kg. An outline of the steps: as §3
Data set [10] can be described thus: Tmax in fasted Zucker fa/fa rat at 30 mg/kg, po. Also on record: dose 30 mg/kg, route oral. Particulars: in vivo. It counts as ADME, organism-based. An outline of the steps: as §1
For data set [11], the target named is Cannabinoid receptor 1 (Homo sapiens, UniProt P21554). Nature of the data set: biochemical. In kind it is cell-based, HEK293.
Data set [12] addresses Cannabinoid receptor 2 (Homo sapiens, UniProt P34972). Nature of the data set: Displacement of [3H]WIN-552122 from human recombinant CB2 receptor expressed in CHOK1 cells. It counts as cell-based, CHO-K1.

Calls of active or inactive are those of the source. The rule behind the calls is not given here.

The inhibition in vivo is the share of the control response that was lost under treatment. A high value points to a response far below the control. A word on the Inhibition: it is the drop in the measured response relative to a control, in per cent. Read a high Inhibition as strong suppression. As usually defined, the half-life is how long it takes for the measured level to halve. Low values mean rapid decline, high ones slow decline. By Cmax is commonly meant the highest concentration seen after dosing. One may read the AUC(0-inf) as the area under the concentration-time curve extrapolated to infinity. The low end stands for less exposure, the high end for more exposure. As usually defined, the Tmax is the time at which the peak concentration occurs. By Ki is commonly meant the dissociation constant of the complex between target and ligand, obtained from inhibition or displacement.

Cannabinoid receptor 2, sequence (P34972 whole entry): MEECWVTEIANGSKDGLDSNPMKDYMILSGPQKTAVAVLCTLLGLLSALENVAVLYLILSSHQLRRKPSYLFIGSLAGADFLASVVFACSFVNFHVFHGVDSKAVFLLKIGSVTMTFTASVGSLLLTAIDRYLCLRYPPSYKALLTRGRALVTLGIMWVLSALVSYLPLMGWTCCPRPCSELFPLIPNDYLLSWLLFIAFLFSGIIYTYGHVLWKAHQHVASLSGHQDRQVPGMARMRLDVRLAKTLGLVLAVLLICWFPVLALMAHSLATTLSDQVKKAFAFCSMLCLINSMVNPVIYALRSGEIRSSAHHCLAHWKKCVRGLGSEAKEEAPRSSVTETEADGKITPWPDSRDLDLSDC
Cannabinoid receptor 1, sequence (P21554 whole entry): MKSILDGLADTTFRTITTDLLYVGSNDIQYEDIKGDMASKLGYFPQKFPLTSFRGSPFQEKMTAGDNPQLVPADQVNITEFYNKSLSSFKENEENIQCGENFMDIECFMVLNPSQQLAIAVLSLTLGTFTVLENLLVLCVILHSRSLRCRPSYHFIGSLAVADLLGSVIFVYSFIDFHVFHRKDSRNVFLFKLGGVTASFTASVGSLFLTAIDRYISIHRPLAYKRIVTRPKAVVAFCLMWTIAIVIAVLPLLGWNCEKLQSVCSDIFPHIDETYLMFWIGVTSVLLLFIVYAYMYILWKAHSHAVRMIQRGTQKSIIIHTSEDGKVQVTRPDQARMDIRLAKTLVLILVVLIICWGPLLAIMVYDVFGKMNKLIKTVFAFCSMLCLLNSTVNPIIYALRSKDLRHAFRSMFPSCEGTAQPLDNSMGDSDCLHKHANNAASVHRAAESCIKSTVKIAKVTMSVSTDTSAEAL

`O=C(NN1CCOCC1)C1=NN(c2ccc(Cl)cc2Cl)C(c2cccnc2)C1` (configuration not stated): in [1], the inhibition in vivo at 10 mg/kg is 4%. In data set [1], `O=C(NN1CCOCC1)C1=NN(c2ccc(Cl)cc2Cl)C(c2ccc(Cl)cc2)C1` (configuration not stated) yielded an Inhibition of 34.2%.

`O=C(NN1CCOCC1)C1=NN(c2ccc(Cl)cc2)C(c2ccc(Cl)cc2)C1` (configuration not stated) displayed an inhibition in vivo at 10 mg/kg in data set [1] of 8.1%. As for `O=C(NN1CCOCC1)C1=NN(c2ccc(Cl)cc2)C(c2ccccc2)C1` (configuration not stated), the inhibition in vivo at 10 mg/kg in [1] is 5.6%. The same measure, in the same setting: the result for `O=C(NN1CCOCC1)C1=NN(c2ccc(Cl)cc2Cl)C(c2ccc(Br)cc2)C1` (configuration not stated) reads 24.2%.

`Cl.O=C(NN1CCOCC1)C1=NN(c2ccc(Cl)cc2Cl)C(c2ccc(Cl)cc2)C1` (single isomer, unassigned; 27) yielded an Inhibition in data set [1] (10 mg/kg) of 30.1%. On to `Cl.O=C(NN1CCOCC1)C1=NN(c2ccc(Cl)cc2Cl)C(c2ccc(Cl)cc2)C1` (racemic; form 1), for which, in data set [1] (10 mg/kg), the Inhibition is 34.5%. On to `Cc1ccc(C2CC(C(=O)NN3CCOCC3)=NN2c2ccc(Cl)cc2Cl)s1` (configuration not stated), for which 10 mg/kg produced 9.3% inhibition in vivo in data set [1]. On the same count and under the same terms, the result for `O=C(NN1CC2CCCC2C1)C1=NN(c2ccc(Cl)cc2Cl)C(c2ccc(Cl)cc2)C1` (configuration not stated) reads 3.6%; that for `CCCCOc1ccc(C2CC(C(=O)NN3CCOCC3)=NN2c2ccc(Cl)cc2Cl)cc1` (configuration not stated), 18.1%; that for `O=C(NN1CCOCC1)C1=NN(c2ccc(Cl)cc2Cl)C(c2ccccc2)C1` (configuration not stated), 31.9%.

As for `O=C(NN1CCCCCC1)C1=NN(c2ccc(Cl)cc2Cl)C(c2ccc(Cl)cc2)C1` (configuration not stated), in data set [1], at 10 mg/kg the inhibition in vivo was 8.4%. Still for that read-out and setting: the result for `O=C(NN1CCCC1)C1=NN(c2ccc(Cl)cc2Cl)C(c2ccc(Cl)cc2)C1` (configuration not stated) reads 2.5%; that for `O=C(NN1CCCCC1)C1=NN(c2ccc(Cl)cc2Cl)C(c2ccc(Cl)cc2)C1` (configuration not stated), 23.6%. The same measure, in the same setting: the result for `O=C(NN1CCOCC1)C1=NN(c2ccc(Cl)cc2Cl)C(c2cccs2)C1` (configuration not stated) reads 3%; that for `O=C(NN1CCOCC1)C1=NN(c2ccccc2)C(c2ccccc2)C1` (configuration not stated), 11.9%.

Molecule `Cc1c(C(=O)NN2CCCCC2)nn(-c2ccc(Cl)cc2Cl)c1-c1ccc(Cl)cc1` [RIMONABANT] gave a half-life in data set [2] of 26.6 h. In data set [3], the Cmax is 1920 ng/mL. In addition, the concentration at 3 h was 450 ng/g in data set [4], 400 ng/mL in [5] and 4250 ng/g in data set [8]. This molecule also came in with an area under the curve AUC(0-inf) in data set [6] of 41200 ng·h/mL. The result in data set [7] and in data set [9] was Active. Besides, testing at 10 mg/kg in data set [1] gave an inhibition in vivo of 36.7%. In addition, the time of peak concentration (Tmax) in [10] came out at 2.6 h.

In the case of `CS(=O)(=O)O.O=C(NN1CCOCC1)C1=NN(c2ccc(Cl)cc2Cl)C(c2ccc(Cl)cc2)C1` (configuration not stated), the Inhibition in data set [1] was 19.2%. As to `CN1CCN(NC(=O)C2=NN(c3ccc(Cl)cc3Cl)C(c3ccc(Cl)cc3)C2)CC1` (configuration not stated), at 10 mg/kg the inhibition in vivo in data set [1] was 22.6%.

Molecule `O=C(NN1CCOCC1)C1=NN(c2ccc(Cl)cc2Cl)C(c2ccc3c(c2)OCO3)C1` (configuration not stated) returned an inhibition in vivo at 10 mg/kg in data set [1] of 17%.

As for `O=C(NN1CCOCC1)C1=NN(c2ccc(Cl)cc2Cl)C(c2ccc(Cl)cc2)C1.O=S(=O)(O)c1ccccc1` (single isomer, unassigned; 33), the Inhibition in data set [1] is reported as 17.1%. Turning to `CCCCCc1ccc(C2CC(C(=O)NN3CCOCC3)=NN2c2ccc(Cl)cc2Cl)cc1` (configuration not stated), in data set [1], at 10 mg/kg the inhibition in vivo was 13.1%.

As for `O=C(NN1CCOCC1)C1=NN(c2ccc(Cl)cc2Cl)C(c2ccc(Cl)cc2)C1` (single isomer, unassigned; 30), the outcome in data set [7] and in [9] was Active. `COc1ccc(C2CC(C(=O)NN3CCOCC3)=NN2c2ccc(Cl)cc2Cl)cc1` (configuration not stated): in data set [1], testing at 10 mg/kg gave an inhibition in vivo of 9.4%. With `O=C(NN1CCOCC1)C1=NN(c2ccc(Cl)cc2Cl)C(c2ccc(Cl)cc2)C1` (racemic; form 2), the result in data set [7] and in data set [9] was Active. In [1], `O=C(NN1CCOCC1)C1=NN(c2ccc(Cl)cc2Cl)C(c2ccc(Cl)s2)C1` (configuration not stated) registered an inhibition in vivo at 10 mg/kg of 16.7%. `Cl.O=C(NN1CCOCC1)C1=NN(c2ccc(Cl)cc2Cl)C(c2ccc(Cl)cc2)C1` (stereo in doubt; 29) came in with an Inhibition in data set [1] (10 mg/kg) of 42.2%.

`O=C(NN1CCOCC1)C1=NN(c2ccccc2)C(c2ccc(Cl)cc2)C1` (configuration not stated) came in with an inhibition in vivo at 10 mg/kg in data set [1] of 0.5%. As to `O=C(NN1CCOCC1)C1=NN(c2ccc(Cl)cc2Cl)C(c2ccc(Cl)cc2)C1.O=S(=O)(O)O` (single isomer, unassigned; 28), the inhibition constant (Ki) is 0.475 µM in data set [11] and 26.4 µM in data set [12]. Also, the Inhibition in data set [1] (10 mg/kg) is 15.4%. Consider `O=C(NN1CCOCC1)C1=NN(c2ccc(Cl)cc2Cl)C(c2ccco2)C1` (configuration not stated), for which at 10 mg/kg the inhibition in vivo in [1] was 15.1%. In the case of `O=C(NN1CCOCC1)C1=NN(c2ccc(Cl)cc2Cl)C(c2ccc(Cl)cc2)C1.O=S(=O)(O)O` (racemic; form 2), the Ki came to 0.334 µM in data set [11] and 21.7 µM in data set [12]. The molecule further came in with an Inhibition in data set [1] (10 mg/kg) of 36.4%. Molecule `O=C(NN1CCOCC1)C1=NN(c2ccc(Cl)cc2Cl)C(c2ccc(Cl)cc2)C1.O=C(O)C(=O)O` (configuration not stated) returned an Inhibition in data set [1] of 20.4%.

Source of the values: ChEMBL document CHEMBL1138302, “Diaryl dihydropyrazole-3-carboxamides with significant in vivo antiobesity activity related to CB1 receptor antagonism: synthesis, biological evaluation, and molecular modeling in the homology model” (J Med Chem, 2007).
